According to ChEMBL document CHEMBL1139481, “Synthesis and biological activity of anticancer ether lipids that are specifically released by phospholipase A2 in tumor tissue” (J Med Chem, 2005):
pIC50: −log10 of the molar value.

Tests used:
Format in all cases: functional, cell-based
HT-29 = experiment: Cytotoxicity against human HT29 cells after 72 hrs by MTT assay; details: HT-29, 72 h
Summary of the method: (§1)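 Cells (Caco-2 in Dulbecco's modified Eagle medium; HT-29 in McCoy's 5A; both with 10% FCS and 2 mM L-glutamine; KATO III in RPMI 1640 with 10% heat-inactivated FCS, 2 mM L-glutamine, 1 mM pyruvate, 5% CO2, 37 °C) plated at 1 × 10^4/well 24 h before adding AELs in PBS with 5-30% ethanol. After 72 h, MTT read-out. IC50 is 50% reduction in cell number; mean ± SD, n = 3-9.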

[1] = Cytotoxicity against human KATO3 cells after 72 hrs by MTT assay; details: KATO3, 72 h; summary of the method: as §1
Caco-2 = experiment: Cytotoxicity against human Caco-2 cells after 72 hrs by MTT assay; details: Caco-2, 72 h; summary of the method: as §1
MDA-MB-435 [2] = experiment: Inhibition of Akt phosphorylation in MDA-MB-435 cells after 2 hrs; details: Homo sapiens, MDA-MB-435, 2 h
Summary of the method: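 MDA-MB-435 cells at 70% confluency, serum-starved 18 h, then given compound for 2 h and stimulated with insulin 10 µg/mL for 30 min. Lysates taken in Laemmli buffer after an ice-cold PBS wash. Western blot probed for Ser473 phospho-Akt, with total Akt as loading control. Controls: no insulin, and wortmannin 2 µM for 2 h before insulin.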

MDA-MB-435 [3] = experiment: Cytotoxicity against human MDA-MB-435 cells after 3 days in serum free conditions by MTT assay; details: MDA-MB-435, 72 h
Summary of the method: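 MDA-MB-435 cells grown in Dulbecco's modified Eagle medium with 10% FCS and 2 mM L-glutamine, then plated at 1 × 10^4/well 24 h before treatment. Lipids in PBS with 5-30% ethanol were added, and cells were incubated 3 days without serum to match the Akt study conditions. MTT read-out was expressed as percentage reduction in incorporated MTT, run in triplicate.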

| pIC50 (MDA-MB-435 [2]) | Compound | pIC50 (HT-29) | pIC50 [1] | pIC50 (Caco-2) | pIC50 (MDA-MB-435 [3]) |
| --- | --- | --- | --- | --- | --- |
| 4.62 | CCCCCCCCCCCCCCCCOC[C@@H](O)COP(=O)(O)OC[C@@H](O)CO | 4.70 | 4.31 | 4.12 | 4.33 |
| 4.62 | CCCCCCCCCCCCCCCCOC[C@@H](O)COP(=O)(O)OC[C@H](O)CO | 3.98 |  |  | 4.14 |
| 5.52 | CCCCCCCCCCCCCCCCCCOCC(COP(=O)([O-])OCC[N+](C)(C)C)OC (configuration not stated) [EDELFOSINE] |  |  |  | 4.92 |
| 5.30 | CCCCCCCCCCCCCCCCOP(=O)([O-])OCC[N+](C)(C)C [MILTEFOSINE] |  |  |  | 4.64 |
